Source: PubChem BioAssay
CSC inhib: cancer stem cell viability inhibitors, primary screen, luminescence; inhibition, % at 7.5 µM; AID 2717, 2010; cancer stem cell-like cells viability; 300,000 compounds, 1.1% hits; in the data active = inhibition above about 75%; inconclusive = no clear call, values can overlap the other calls; tested in HMLE shEcad cells
HIF act: HIF pathway transcriptional activators, primary screen, cell-based, U2OS HRE-luciferase, luminescence. AID 1910, 2009. activation, % at 7.5 µM (by protocol). 300,000 compounds, 0.32% hits. U2OS HRE-luciferase reporter; normalized: DMSO 0%, desferrioxamine 100%;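 active = mean activation of at least 10% of the iron chelator positive control signal, with at least half of replicates also reaching 10%; inconclusive = mean and replicate majority disagree about reaching 10%; inactive = mean and most replicates under 10%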
Beta apoptosis: inhibitors of cytokine-induced beta cell apoptosis, primary screen, luminescence; INS-1E cytokine-induced death, ATP luminescence, 48 h; percent of positive-control rescue, neutral wells zero; protection from apoptosis, % (concentration not given with the values); 300,000 compounds, 0.8% hits;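 active = Every replicate reaches about 75%, or at least half do and their mean reaches it too, limit read from the data; inconclusive = At least half of replicates reach the limit but their mean does not; inactive = Under half of replicates reach the limit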;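 note: 0% = cytokine-treated negative control wells and 100% = positive control rescue; higher means more ATP so stronger rescue from cytokine killing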
PfHsp90 set2: growth inhibition of PfHsp90-expressing yeast, primary screen, antimalarial PfHsp90 inhibitor project, S. cerevisiae, BacTiter-Glo luminescence, single point, set 2 | 310,000 compounds, 0.32% hits | BacTiter-Glo ATP, 48 h; yeast lacking PDR1 and PDR3 efflux regulators | inhibition, % at 9.4 µM | AID 504621, 2011;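 active = every replicate shows inhibition above about 80%, whatever the replicate mean, limit read from the data; inconclusive = mean inhibition reaches the set limit but some replicate falls short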;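 note: 0% = DMSO neutral controls and 100% = 20 µM radicicol positive controls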
T cruzi repl: inhibitors of intracellular T. cruzi growth, primary screen, luminescence, NIH3T3 host cells. T. cruzi beta-gal in NIH3T3, 90 h. inhibition, % (no concentration beside the values). 300,000 compounds, 1.4% hits. AID 1885, 2009;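 active = mean inhibition across valid replicates above about 55%, limit read from the data; inconclusive = mean below that limit but half or more replicates reach it; inactive = mean below it, under half of replicates reach it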;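 note: signal also drops with host cell toxicity which is not excluded here; 0% = plate median of DMSO wells and 100% = zero luminescence signal; higher percent means less beta-gal luminescence so fewer parasites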
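System: Mouse NIH/3T3 fibroblasts infected with β-gal-expressing T. cruzi Tulahuen C4 | Quantity: NIH/3T3 cells, 5,000 per well | Reagent: 5000 reporter trypomastigotes per well | Dosing: Compound pinned at 50 nL/well, DMSO | Schedule: 3 h host attachment, then at least 90 h co-culture | Detection: GalScreen luminescence, 60 min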
SKKanGAS inh: S. pyogenes SKKanGAS growth inhibitors in kanamycin, primary screen, streptokinase expression inhibitor project, SKKanGAS strain, BacTiter-Glo luminescence. AID 1662, 2009. inhibition, % at 7.5 µM. 6 h. 300,000 compounds, 1.3% hits;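 active = mean replicate score, as percent of positive control median, at least 50; inconclusive = mean below 50 but one replicate at or above 50; inactive = mean and every replicate below 50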;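 note: strain carries kanamycin resistance gene driven by streptokinase promoter and grows in 40 µg/ml kanamycin; loss of luminescence reflects streptokinase promoter inhibition or plain growth inhibition; 0% = median of DMSO wells and 100% = positive control at its reference dose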
* = called active by the depositor; ? = inconclusive; · = not tested or not shown. Hits are enriched below; roughly 3.6% of the tested compounds scored in any of these assays.

SMILES	CSC inhib	HIF act	Beta apoptosis	PfHsp90 set2	T cruzi repl	SKKanGAS inh
O=[N+]([O-])c1cc(Cl)c(O)c2ncccc12	·	-1	·	98*	9	51*
O=C(Nc1nnc(C2=COCCO2)o1)c1cccc(F)c1	23	0	6	28	0	63*
CN1/C(=C\C(=O)Nc2ccc(Cl)cc2)C(C)(C)c2ccccc21	61	0	-2	37	14	69*
COc1ccc(S(=O)(=O)Nc2ccc3c(c2)C(=O)N([C@H](C)CO)C[C@H](C)[C@@H](CN(C)C(=O)Nc2c(C)noc2C)O3)cc1	·	·	-4	-17	·	·
Oc1c(Br)cc(Br)cc1CNc1cnc2ccccc2c1	58	-24	-14	-1	-9	61*
OCCNC(=S)Nc1cccc(Cl)c1Cl	-3	-1	-3	-3	-16	1
Cc1cc(-c2ccn[nH]2)c(C)s1	7	0	1	-5	-2	1
O=C(C[C@@H]1C/C=C/CC[C@@H](Cc2ccc(F)cc2)C(=O)O[C@H](c2ccccc2)CNC1=O)NCCO	0	·	-9	-13	·	·
CCOC(=O)c1cnc(-n2nc(C)cc2C)nc1NNc1ncc(-c2ccccc2)cn1	37	0	96*	·	15	28
O=C(C[C@H]1C/C=C\CC[C@H](Cc2ccc(F)cc2)C(=O)OCCNC1=O)NCCO	-2	·	-9	3	·	·
Nc1ncnc2c1ncn2[C@@H]1O[C@H](COP(=O)(O)OP(=O)(O)OP(=O)(O)O)[C@@H](O)[C@H]1O	0	·	·	88*	·	·
N#C/C(=C/c1ccc(N2CCOCC2)o1)c1ccc(Br)cc1	31	3	13	10	47	15
COC(=O)c1ccc(SCC(=O)NC2CCCCC2)c([N+](=O)[O-])c1	3	0	1	-11	5	3
CC(=O)Oc1ccc(C2=NN(c3ccccc3)C(c3ccccc3)C2)cc1 (centres undefined)	108*	1	1	-19	32	65*
CCOC(=O)C1(CCOc2ccccc2)CCN(Cc2ccc(-n3cccn3)cc2)CC1	51	-3	11	-28	42	-18
COC(=O)c1cc(-c2ccc(Br)cc2)c2c(=O)n(C)c(=O)n(C)c2n1	9	0	2	9	-12	52*
COc1cc(-c2nc3ccc4ccccc4c3c3c2CCC3)cc(OC)c1O	8	0	1	67	19	16
Oc1ccc(CN2CCN(Cc3ccccc3)CC2)c2cccnc12	7	11*	64	·	64*	6
CC1(C)CC(=O)C=C(N2CCNCC2)C1	-12	0	0	·	-5	-3
Clc1ccc(C[n+]2cc(-c3ccccc3)n3c2CCCCC3)c(Cl)c1	1	0	48	12	55*	15
COc1cc(CN(C)CCc2ccccc2)ccc1OCc1ccccc1	59	1	6	-10	63*	4
COc1cc(C)ccc1NC(=O)Cc1csc(NC(=O)Nc2ccccc2OC)n1	-5	-2	-1	·	5	56*
O=C(NCC(c1cccnc1)N1CCN(c2ccccc2)CC1)C1CCCCC1 (centres undefined)	-2	0	4	·	56*	1
O=C(NC(=S)Nc1cccnc1)c1cccs1	·	2	-3	-15	-14	1
COc1ccc(-c2c[n+]3c(n2-c2ccccc2)SCC3)cc1	-4	0	·	5	61*	-2
SMILES	CSC inhib	HIF act	Beta apoptosis	PfHsp90 set2	T cruzi repl	SKKanGAS inh
CN1OC[C@@H]2CN(Cc3ccccc3)[C@H](c3cccc(Oc4ccccc4)c3)C[C@@H]21	·	·	·	2	·	·
O=C(c1ccc2c(c1)OCO2)C1CCCN(C2CCN(CCc3ccccc3)CC2)C1 (centres undefined)	41	0	1	4	69*	-10
CON=C(C(=O)NC1C(=O)N2C(C(=O)O)=C(CSc3nc(=O)c(=O)[nH]n3C)CSC12)c1csc(N)n1 (centres undefined)	·	·	·	-10	·	·
CCCCCCCCCCn1c2c(c(=N)c3c1CCC3)CCC2	91*	-1	118*	7	68*	?
Cc1ccc(-c2cc(-c3ccccc3C)[nH]n2)c(O)c1	?	·	16	-16	·	·
CCCCOc1ccc(C(=O)NNC(=S)NC(=O)CC)cc1	47	3	79*	106*	4	97*
O=C(NC12CC3CC(CC(C3)C1)C2)c1ccc(-c2ccc(Cl)cc2)o1	13	6	14	-33	59*	24
Cc1cccc(NC(=O)c2nc[nH]c2C(=O)NCCCCCNC(=O)OC(C)(C)C)c1	4	·	12	-63	·	·
COc1ccc(OC)c(N2C(=O)CC(NNC(=O)c3ccc4c(c3)OCO4)C2=O)c1 (centres undefined)	-10	·	2	4	·	·
Cc1ccc2c(c1)C(=O)C(=O)N2Cc1ccc(C(F)(F)F)cc1	53	·	-13	150*	·	·
Clc1cc(-c2ccccc2)nc(-c2ccccc2)n1	4	0	2	6	2	27
CCOC(=O)[C@H]1[C@H]2COc3cc(OC)ccc3[C@@H]2N2C(=O)[C@@H](CO)NC(=O)[C@@]12C	0	·	-7	·	·	·
Cc1csc(NC(=O)c2ccc(Cl)cc2[N+](=O)[O-])n1	3	2	-2	3	47	1
CC(C)(C)NCC1(CO)SC(N)=NC1=O (centres undefined)	2	0	-8	10	57*	-11
O=C1C(c2ccccc2)=[N+]([O-])c2ccccc21	82*	1	47	12	25	-2
COC(=O)c1sc(NC(=O)c2ccc3c(c2)OCO3)c(C#N)c1C	·	·	·	13	·	·
O=C(/C(N=Nc1cccc(C(F)(F)F)c1)=C(/O)c1cccs1)C(F)(F)F	140*	3	23	-6	10	24
O=C(Nc1ccccc1)Nc1ccc(-n2ccc(C(F)(F)F)n2)cc1	40	6	116*	-1	-34	2
Cc1ccc(S(=O)(=O)NCc2ccncc2)c(C)c1C	-11	0	116*	-12	-56	-7
